Lipid droplet – hepatic lipid droplet formation modulation; inhibition, % at 6.5 µM; AML12 mouse hepatocytes, oleate lipid droplets, BODIPY imaging; hit rate 0.4% among 240,000; AID 1656;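 active = lipid droplet intensity inhibited by at least 50%, with more than 500 cells counted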
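material = mouse AML12 hepatocyte cell line, fixed after treatment | also added = 100 µM oleic acid challenge | doses = compound at 6.5 µM only | schedule = overnight exposure | technique = Image-based BODIPY and DAPI two-channel analysis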
NTR1 ag – agonists of human neurotensin receptor NTR1; activation, % at 20 µM; hit rate 0.17% among 330,000; NTR1-U2OS beta-arrestin-GFP spot imaging, agonist mode; P30989;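 active = activation at or above 40% of the spot to cytoplasm intensity ratio, with at least 20 cells analyzed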;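 note: 0% = DMSO without peptide and 100% = 100 nM NTR1 peptide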
MC4R barr agon – activates human MC4R beta-arrestin recruitment; hit rate 0.98% among 360,000; activation, % at 8.9 µM; P32245; AID 540308; U2OS MC4R beta-arrestin complementation, luminescence; percent of melanotan II response, DMSO zero;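 active = activation above a per-plate cutoff, the mean activation of sample wells on that plate plus 3 SD, cut at about 8% in these data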
MC4R antag cAMP – human MC4R antagonism in cAMP assay; P32245; MC4R-expressing cells, MTII-stimulated cAMP, LANCE TR-FRET; inhibition, % at 6.5 µM; hit rate 0.48% among 360,000; AID 540295;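 active = inhibition above its plate's cutoff, the mean of tested wells on that plate plus 3 SD, cut at about 29% in these data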;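 note: 0% = Melanotan II alone and 100% = Melanotan II plus saturating MCL0020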
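Test system: U2OS cells stably expressing human melanocortin 4 receptor (MC4R); also added: Melanotan II challenge; compound: 6.5 µM single dose; timing: 30-min compound preincubation, 1-h Melanotan II challenge, 1-h detection, room temperature; signal: Eu-cAMP/anti-cAMP TR-FRET, emission 671 nm; repeats: one well per compound, no replicates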
PREPL inhibitor – inhibits the human prolyl oligopeptidase-like enzyme; Q4J6C6; recombinant PREPL, fluorescence polarization activity-based probe; inhibition, % at 5.96 µM; hit rate 0.68% among 320,000; AID 2751;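 note: 0% = enzyme with DMSO and 100% = wells lacking enzyme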
HTR2A ag – activates the mouse 5-HT2A serotonin receptor | hit rate 0.66% among 360,000 | AID 624169 | activation, % at 7.6 µM | CHO-K1 mHTR2A beta-arrestin complementation, luminescence; percent of 30 µM serotonin response;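 active = activation above a run cutoff, the mean activation of all tested compounds plus 3 SD, cut at about 14% in these data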;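 note: 0% = plate median of compound wells and 100% = 30 µM serotonin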
Target sequence (P35363 whole entry, looked up): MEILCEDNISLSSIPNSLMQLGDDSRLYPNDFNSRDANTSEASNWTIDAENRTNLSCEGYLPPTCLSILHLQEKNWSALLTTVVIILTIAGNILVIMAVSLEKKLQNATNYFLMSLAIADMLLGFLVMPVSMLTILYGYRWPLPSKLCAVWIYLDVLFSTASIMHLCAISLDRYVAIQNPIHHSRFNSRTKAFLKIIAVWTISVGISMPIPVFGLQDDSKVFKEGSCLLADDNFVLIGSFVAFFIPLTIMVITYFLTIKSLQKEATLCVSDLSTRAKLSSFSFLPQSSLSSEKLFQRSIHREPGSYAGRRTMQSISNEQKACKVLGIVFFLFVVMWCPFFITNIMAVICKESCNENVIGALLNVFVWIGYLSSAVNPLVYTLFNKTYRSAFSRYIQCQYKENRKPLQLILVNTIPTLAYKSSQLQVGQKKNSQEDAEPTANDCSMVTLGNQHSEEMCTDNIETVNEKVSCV
Hep lipid conf – hepatic lipid droplet formation inhibition, confirmed; AID 463183; AML12 mouse hepatocytes, BODIPY lipid droplet imaging; droplets induced with 100 µM oleic acid; shares compounds with Lipid droplet; inhibition, % at 5.2 µM; hit rate 65% among 870;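 active = inhibition of lipid droplet metric at least 50%, with more than 300 cells in each of four replicates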;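 note: plate controls were DMSO with oleic acid for no effect and 5 µM Triacsin-C for full effect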
AML12 tox img – counter-screen for cytotoxicity in AML12 mouse hepatocytes; z-score at 5 µM; shares compounds with Lipid droplet; DAPI nuclear morphology cytotoxicity imaging; hits give high values; cells fed 100 µM oleate overnight; hit rate 3% among 870; in the data active = z-score above about 6.3;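 note: compound exposure lasted overnight at 37 °C before fixation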
AML12 tox conf – AML12 hepatocyte cytotoxicity, confirmed; 530 tested, under 10 active; AML12 mouse hepatocyte viability, ATP luminescence; cells loaded with 100 µM oleic acid; cytotoxicity, % at 50 µM; AID 463219; shares compounds with Lipid droplet;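 active = cytotoxicity above 50% in each of four replicates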;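 note: compound exposure lasted overnight at 37 °C before the ATP read; 0% = DMSO-treated cells and 100% = wells with no cells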
PREPL confirm – human PREPL inhibition, confirmation; recombinant PREPL, fluorescence polarization activity probe; shares compounds with PREPL inhibitor; inhibition, % at 5.96 µM; AID 2803; hit rate 67% among 2,000;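 note: 0% = protein with DMSO and 100% = wells lacking protein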
cAMP nonselect – counter-screen for MC4R antagonists: nonselective cAMP signaling inhibitors. shares compounds with MC4R antag cAMP. parental U2OS, forskolin cAMP, LANCE TR-FRET. inhibition, % at 6.5 µM. hit rate 26% among 1,600. AID 602193;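 active = mean inhibition over triplicates above the low-control well mean plus 3 SD, set per campaign, cut at about 13% in these data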;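 note: signal is single emission at 671 nm which falls as cellular cAMP rises; 0% = forskolin-stimulated wells and 100% = buffer without forskolin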
MC4R antag conf – human MC4R cAMP antagonism confirmation. shares compounds with MC4R antag cAMP. MC4R-expressing cells, MTII-stimulated cAMP, TR-FRET. inhibition, % at 6.5 µM. hit rate 27% among 1,600; in the data active = inhibition above about 29%;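 note: 0% = agonist stimulated wells alone and 100% = agonist stimulated wells plus saturating reference antagonist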
MC4R barr conf – human MC4R beta-arrestin agonism confirmation | shares compounds with MC4R barr agon | U2OS MC4R beta-arrestin recruitment, luminescence; scaled DMSO 0%, Melanotan II 100% | activation, % at 8.9 µM | hit rate 31% among 2,400;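 active = mean activation across replicates above the hit cutoff set in the earlier primary screen, cut at about 8% in these data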
MOR-DOR barr ag – counter-screen for MC4R agonists: agonists of mu-delta opioid heterodimer; activation, % at 9.2 µM; shares compounds with MC4R barr agon; U2OS PathHunter beta-arrestin, beta-gal luminescence; percent of deltorphin B response, DMSO zero; hit rate 5.8% among 2,400;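 active = mean activation across replicates exceeds the hit threshold derived in the earlier primary screen, cut at about 18% in these data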;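 note: 100% = deltorphin B at 0.9 µM final and 0% = DMSO alone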
MOR ag counter – activates human mu opioid receptor in HTR2A counterscreen; shares compounds with HTR2A ag; U2OS OPRM1 beta-arrestin PathHunter, luminescence; DMSO 0%, DAMGO 9.3 µM 100%; activation, % at 9.3 µM; hit rate 5.3% among 2,300; AID 624380;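 active = mean activation above the mean of DMSO-only wells plus 3 SD, cut at about 0.5% in these data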
HTR2A ag conf – mouse HTR2A agonism confirmed; shares compounds with HTR2A ag; activation, % at 7.6 µM; hit rate 19% among 2,300; CHO-K1 PathHunter beta-arrestin recruitment, luminescence; DMSO 0%, 30 µM serotonin 100%;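 active = mean activation across triplicates above the hit threshold derived in the original primary screen, cut at about 15% in these data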
Starred values were filed as active, the others as inactive; nt = no result given. The list is not random: actives were taken first. Their share in the collection is about 2.7%. Cut-off read from the data, not from the text of the source, unless noted: active = inhibition above about 43%; inactive = the rest.

SMILES	Lipid droplet	NTR1 ag	MC4R barr agon	MC4R antag cAMP	PREPL inhibitor	HTR2A ag	Hep lipid conf	AML12 tox img	AML12 tox conf	others
COc1ccc(CCNC(=O)CCC(=O)N2CCOc3ccc(C)cc32)cc1OC	-1	1	-1	3	2	0	nt	nt	nt
COc1ccc(-c2cc3c(=O)n(CC(=O)NCc4ccc(F)cc4)ncn3n2)cc1	1	2	1	2	1	-3	nt	nt	nt
COc1ccc(NC(=O)CN2C(=O)NC(c3ccccc3)(c3ccccc3)C2=O)cc1OC	105*	1	2	-2	16	-4	103*	-0.13	2
CC(C)C[C@H]1C(=O)N2CCC[C@H]2[C@]2(O)O[C@](NC(=O)[C@@H]3C=C4c5cccc6[nH]c(Br)c(c56)CC4N(C)C3)(C(C)C)C(=O)N12 (some centres not stated)	54*	5	-1	16	18	41*	39	-1.6	2	MOR ag counter=0;HTR2A ag conf=127*
O=C(Nc1nc2ccccc2[nH]1)c1ccc(Br)o1	5	-2	1	13	2	0	nt	nt	nt
CN(Cc1ccccc1)C(=O)c1ccc(NC(=O)C2CCCN(C(=O)OC(C)(C)C)C2)cc1 (configuration not stated)	nt	5	-1	8	0	1	nt	nt	nt
COc1cccc(NC(=O)N2CCC(NC(=O)C(Cc3ccccc3F)NC(C)=O)CC2)c1 (configuration not stated)	0	-3	-1	2	-11	-1	nt	nt	nt
CCOc1ccc2nc3cc(NCc4ccc(OC)cc4)ccc3c(N)c2c1	-5	1	13*	19	102*	-12	nt	nt	nt	PREPL confirm=79*;MC4R barr conf=15*;MOR-DOR barr ag=15
COc1ccc2c(c1)c(CC(=O)Nc1ccc(C(C)=O)cc1)c(C)n2C(=O)c1ccc(Cl)cc1	73*	-2	0	29*	-15	-7	77*	-0.59	5	cAMP nonselect=0;MC4R antag conf=7
CCCCCC(/C=N/Nc1ccc(S(=O)(=O)N2CCOCC2)cc1[N+](=O)[O-])=C\c1ccccc1	61*	3	0	-1	4	-1	35	-0.65	nt
COc1cc(NC(=O)c2ccco2)c(OC)cc1NC(=O)Nc1ccccc1Cl	82*	2	2	-5	6	-2	114*	0.93	10
CC1(c2ccccc2)NC(=O)N(CC#N)C1=O (configuration not stated)	16	0	-3	10	2	1	nt	nt	nt
CNS(=O)(=O)c1cccc(C(=O)OCC(=O)Nc2nc(OC)cc(OC)n2)c1	nt	0	-3	-10	25	3	nt	nt	nt
CCC(CN(C)C)Oc1cc(NCc2ccccc2)c2ncn(C(C)C)c2c1 (configuration not stated)	nt	0	-1	-5	63*	0	nt	nt	nt	PREPL confirm=51*
O=C(c1ccc(N2CCCC2=O)cc1)N1CCN(c2cccc(C(F)(F)F)c2)CC1	nt	0	-3	3	nt	7	nt	nt	nt
COc1ccc(C(=O)OC(C)C(=O)NC(C)CCc2ccccc2)cc1[N+](=O)[O-] (configuration not stated)	68*	-1	0	2	0	-1	109*	0.035	2
O=C1CN(C(=O)Cn2ncc(Cl)c(Cl)c2=O)c2ccccc2N1	126*	nt	2	44*	nt	1	0	0.66	nt	cAMP nonselect=20*;MC4R antag conf=30*
COc1ccc(C(=O)OCC(=O)NC(C)CCc2ccccc2)cc1OC (configuration not stated)	62*	0	1	31*	-11	1	72*	-0.53	7	cAMP nonselect=-1;MC4R antag conf=2
COc1cc(NC(=O)c2cccs2)c(OC)cc1NC(=O)CCC(=O)Nc1ccc(C)cc1	68*	4	13*	12	10	-5	108*	0.29	15	MC4R barr conf=3;MOR-DOR barr ag=1
CCCCCCCCN1C(=O)[C@H](CC(=O)N2CCSCC2)C[C@@]2(C(=O)OC)CC(C)(C)CC=C12	nt	nt	nt	nt	nt	-1	nt	nt	nt
Cc1ccc(CCNc2ncnc(Cl)c2N)cc1	nt	nt	0	9	nt	3	nt	nt	nt
Cc1ccc2c(c1)-c1c(ssc1=S)C(C)(C)N2C(=O)CSC1=NCCS1	27	10	-1	9	17	0	nt	nt	nt
CCCCCCCCCCCCCCCC[n+]1cccc2ccccc21	-38	1	18*	-8	56*	4	nt	nt	nt	PREPL confirm=42;MC4R barr conf=34*;MOR-DOR barr ag=23*
CCc1ccccc1NS(=O)(=O)c1cc2c(cc1C)n(C)c(=O)c(=O)n2C	85*	4	-2	8	-7	1	105*	-0.21	9
COc1ccc2[nH]c(C(=O)O)c(CCN3C(=O)c4cccc([N+](=O)[O-])c4C3=O)c2c1	-1	-1	-1	0	-10	-1	nt	nt	nt
